Experimental data collected from several papers.
Protocols differ between the studies behind these lines.
Target: Protein kinase C iota type (PRKCI, Homo sapiens, UniProt P41743)
Residues used in one study (P41743 1-596): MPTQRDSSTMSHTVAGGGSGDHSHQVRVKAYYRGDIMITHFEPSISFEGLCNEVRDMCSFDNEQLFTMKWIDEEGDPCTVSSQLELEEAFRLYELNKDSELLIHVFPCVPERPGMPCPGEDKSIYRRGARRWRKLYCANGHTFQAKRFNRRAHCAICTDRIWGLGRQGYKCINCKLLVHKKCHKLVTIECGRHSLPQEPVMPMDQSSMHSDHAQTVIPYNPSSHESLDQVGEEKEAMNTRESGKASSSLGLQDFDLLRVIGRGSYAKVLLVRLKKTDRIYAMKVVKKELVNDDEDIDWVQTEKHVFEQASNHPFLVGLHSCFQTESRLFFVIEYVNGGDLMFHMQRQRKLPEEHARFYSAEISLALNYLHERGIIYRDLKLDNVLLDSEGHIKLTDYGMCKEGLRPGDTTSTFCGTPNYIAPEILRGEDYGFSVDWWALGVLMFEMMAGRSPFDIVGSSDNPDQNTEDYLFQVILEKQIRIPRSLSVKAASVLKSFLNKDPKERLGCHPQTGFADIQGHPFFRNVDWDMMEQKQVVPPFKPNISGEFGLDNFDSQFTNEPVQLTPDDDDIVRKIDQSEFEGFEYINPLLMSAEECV

Structure (SMILES)	test	setting	measurement	result
Cn1cc(-c2cc(F)cc(N3CCn4c(cc5c4CCCC5)C3=O)c2CO)cc(Nc2ccc(N3CCN(C4COC4)CC3)cn2)c1=O	enzyme activity, inhibitor	0.1 µM	inhibition	-3%
COc1cc(Nc2ncc(F)c(Nc3ccc4c(n3)NC(=O)C(C)(C)O4)n2)cc(OC)c1OC	binding	10 µM	inhibition	35%
O=c1[nH]c2ccccc2n1C1CCN(Cc2ccc(-c3[nH]c4cc5ncnc5cc4nc3-c3ccccc3)cc2)CC1	cell-free assay	0.5 µM	remaining signal	97%
Cn1cncc1[C@](O)(COc1ccc(C#N)cc1-c1ccc(OC(F)(F)F)cc1)c1ccc(C#N)cc1	cell-free assay, competition with immobilised ligand	1 µM	remaining binding	100%
CC(C)(C)c1cc(C=C(C#N)C#N)cc(Br)c1O	enzyme activity, inhibitor	0.5 µM	remaining activity	100%
Cn1cc(-c2cccc(N3CCc4c(sc5c4CC(C)(C)C5)C3=O)c2CO)cc(Nc2ccncn2)c1=O	enzyme activity, inhibitor	1 µM	inhibition	6%
COCc1c(-c2cc3cc(C)cc(OC)c3s2)c2c(N)ncnn2c1CN1CCNC(=O)C1	cell-free assay, competition with immobilised ligand	1 µM	inhibition	80%
COc1ncccc1-c1cnn2ccc(N3CCN(C(=O)OC(C)C)CC3)nc12	binding, competition with immobilised ligand	1 µM	remaining binding	90%
